Data published in ChEMBL document CHEMBL4689842, “EUbOPEN Chemogenomics Library wave 1” (2021).
Values joined by “and” are separate entries in the source; they are usually repeats but may differ in a detail not shown here. Equal entries are not always repeated.

Test system: HEK-293T
Test: Multiplex assay against HEK293T;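 as to Population Tubulin-Different-Phenotype (%): share of the cells with healthy nuclei that show this phenotype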
Format: toxicity, cell-based
Details: human
Procedure, shortened: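 Cells stained live at seeding with Hoechst33342, BioTracker Green Microtubule Cytoskeleton Dye, MitoTracker Red and Annexin V Alexa Fluor 680 were imaged on a CQ1 microscope at 37°C and 5% CO2 after compound addition. Their classification by CellPathfinder machine-learning gating ran from Hoechst high-intensity objects versus normal cells, to healthy, pyknosed or fragmented nuclei among normal cells, to mitotic or apoptotic among pyknosed cells. Tubulin, mitochondrial-mass and membrane-permeability phenotypes are per cents of healthy-nucleus cells.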

[1] = 12 h, 1 µM, compound concentration 1 uM, replicate 1
[2] = 12 h, 1 µM, compound concentration 1 uM, replicate 2
[3] = 12 h, 10 µM, compound concentration 10 uM, replicate 1
[4] = 12 h, 10 µM, compound concentration 10 uM, replicate 2
[5] = 24 h, 1 µM, compound concentration 1 uM, replicate 1
[6] = 24 h, 1 µM, compound concentration 1 uM, replicate 2
[7] = 24 h, 10 µM, compound concentration 10 uM, replicate 1
[8] = 24 h, 10 µM, compound concentration 10 uM, replicate 2

C=CC(=O)Nc1cc2c(Nc3ccc(F)c(Cl)c3)ncnc2cc1OCCCN1CCOCC1.Cl.Cl [CANERTINIB DIHYDROCHLORIDE]
Population Apoptotic (%) [1]: 70% | Population Fragmented Nuclei (%) [1]: 22% | Population Healthy Nuclei (%) [1]: 35% | Population Hoechst High Intensity Objects (%) [1]: 22% | Population Membrane Permeable-Phenotype (%) [1]: 24% | Population Mitochondria Different-Phenotype (%) [1]: 76% | Population Mitotic Cells (%) [1]: 29% | Population Normal (%) [1]: 77% | Population Pyknosed Nuclei (%) [1]: 41% | Population Tubulin-Different-Phenotype (%) [1]: 82% | Total Cell Count [1]: 582 | Population Apoptotic (%) [2]: 47% | Population Fragmented Nuclei (%) [2]: 4% | Population Healthy Nuclei (%) [2]: 80% | Population Hoechst High Intensity Objects (%) [2]: 7% | Population Membrane Permeable-Phenotype (%) [2]: 17% | Population Mitochondria Different-Phenotype (%) [2]: 92% | Population Mitotic Cells (%) [2]: 52% | Population Normal (%) [2]: 92% | Population Pyknosed Nuclei (%) [2]: 14% | Population Tubulin-Different-Phenotype (%) [2]: 97% | Total Cell Count [2]: 863 | Population Apoptotic (%) [3]: 28% | Population Fragmented Nuclei (%) [3]: 14% | Population Healthy Nuclei (%) [3]: 60% | Population Hoechst High Intensity Objects (%) [3]: 13% | Population Membrane Permeable-Phenotype (%) [3]: 3% | Population Mitochondria Different-Phenotype (%) [3]: 12% | Population Mitotic Cells (%) [3]: 71% | Population Normal (%) [3]: 86% | Population Pyknosed Nuclei (%) [3]: 24% | Population Tubulin-Different-Phenotype (%) [3]: 12% | Total Cell Count [3]: 583 | Population Apoptotic (%) [4]: 8% | Population Fragmented Nuclei (%) [4]: 6% | Population Healthy Nuclei (%) [4]: 88% | Population Hoechst High Intensity Objects (%) [4]: 3% | Population Membrane Permeable-Phenotype (%) [4]: 2% | Population Mitochondria Different-Phenotype (%) [4]: 16% | Population Mitotic Cells (%) [4]: 91% | Population Normal (%) [4]: 96% | Population Pyknosed Nuclei (%) [4]: 5% | Population Tubulin-Different-Phenotype (%) [4]: 16% | Total Cell Count [4]: 1567 | Population Apoptotic (%) [5]: 79% | Population Fragmented Nuclei (%) [5]: 21% | Population Healthy Nuclei (%) [5]: 37% | Population Hoechst High Intensity Objects (%) [5]: 24% | Population Membrane Permeable-Phenotype (%) [5]: 8% | Population Mitochondria Different-Phenotype (%) [5]: 69% | Population Mitotic Cells (%) [5]: 20% | Population Normal (%) [5]: 75% | Population Pyknosed Nuclei (%) [5]: 40% | Population Tubulin-Different-Phenotype (%) [5]: 56% | Total Cell Count [5]: 612 | Population Apoptotic (%) [6]: 29% | Population Fragmented Nuclei (%) [6]: 5% | Population Healthy Nuclei (%) [6]: 80% | Population Hoechst High Intensity Objects (%) [6]: 10% | Population Membrane Permeable-Phenotype (%) [6]: 4% | Population Mitochondria Different-Phenotype (%) [6]: 67% | Population Mitotic Cells (%) [6]: 70% | Population Normal (%) [6]: 89% | Population Pyknosed Nuclei (%) [6]: 13% | Population Tubulin-Different-Phenotype (%) [6]: 54% | Total Cell Count [6]: 910 | Population Apoptotic (%) [7]: 21% | Population Fragmented Nuclei (%) [7]: 14% | Population Healthy Nuclei (%) [7]: 75% | Population Hoechst High Intensity Objects (%) [7]: 9% | Population Membrane Permeable-Phenotype (%) [7]: 6% | Population Mitochondria Different-Phenotype (%) [7]: 7% | Population Mitotic Cells (%) [7]: 78% | Population Normal (%) [7]: 90% | Population Pyknosed Nuclei (%) [7]: 9% | Population Tubulin-Different-Phenotype (%) [7]: 12% | Total Cell Count [7]: 665 | Population Apoptotic (%) [8]: 10% | Population Fragmented Nuclei (%) [8]: 24% | Population Healthy Nuclei (%) [8]: 73% | Population Hoechst High Intensity Objects (%) [8]: 2% | Population Membrane Permeable-Phenotype (%) [8]: 3% | Population Mitochondria Different-Phenotype (%) [8]: 3% | Population Mitotic Cells (%) [8]: 89% | Population Normal (%) [8]: 97% | Population Pyknosed Nuclei (%) [8]: 2% | Population Tubulin-Different-Phenotype (%) [8]: 8% | Total Cell Count [8]: 2738

O=C(NCCN1CCOCC1)c1ccc2c(c1)C(=O)c1ccc(Nc3ccc(F)c(NC(=O)c4ccccc4)c3)cc1CC2 [FS-694]
Population Apoptotic (%) [3]: 34% | Population Fragmented Nuclei (%) [3]: 35% and 16% | Population Healthy Nuclei (%) [3]: 29% and 54% | Population Membrane Permeable-Phenotype (%) [3]: 32% and 21% | Population Mitochondria Different-Phenotype (%) [3]: 12% and 9% | Population Mitotic Cells (%) [3]: 65% | Population Normal (%) [3]: 41% and 85% | Population Pyknosed Nuclei (%) [3]: 35% and 29% | Population Tubulin-Different-Phenotype (%) [3]: 30% and 33% | Total Cell Count [3]: 1239 and 557 | Population Apoptotic (%) [4]: 28% and 16% | Population Fragmented Nuclei (%) [4]: 3% and 4% | Population Healthy Nuclei (%) [4]: 69% and 85% | Population Membrane Permeable-Phenotype (%) [4]: 15% and 11% | Population Mitochondria Different-Phenotype (%) [4]: 47% and 23% | Population Mitotic Cells (%) [4]: 71% and 83% | Population Normal (%) [4]: 76% and 96% | Population Pyknosed Nuclei (%) [4]: 26% and 9% | Population Tubulin-Different-Phenotype (%) [4]: 97% and 66% | Total Cell Count [4]: 1142 and 1356 | Population Apoptotic (%) [7]: 48% and 24% | Population Membrane Permeable-Phenotype (%) [7]: 31% and 22% | Population Mitochondria Different-Phenotype (%) [7]: 14% and 8% | Population Mitotic Cells (%) [7]: 51% and 75% | Population Normal (%) [7]: 43% and 89% | Population Pyknosed Nuclei (%) [7]: 34% and 16% | Population Tubulin-Different-Phenotype (%) [7]: 18% and 51% | Total Cell Count [7]: 1331 and 564 | Population Fragmented Nuclei (%) [8]: 5% | Population Healthy Nuclei (%) [8]: 85% and 58% | Population Mitotic Cells (%) [8]: 90% and 60% | Population Normal (%) [8]: 95% and 69% | Population Tubulin-Different-Phenotype (%) [8]: 70% and 96% | Total Cell Count [8]: 1983 and 1283
